Screening results as filed in PubChem BioAssay.
Many of the other results were omitted from the sample, so hits are more common in it than they were.
TLR9-MyD88 block: inhibitors of human TLR9-MyD88 binding | Q9NR96+Q99836 | CHO BLA complementation TLR9-MyD88, CCF4 FRET ratio | inhibition, % at 4.98 µM | 340,000 tested, 0.21% active;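 active = inhibition above the mean over all tested compounds plus 3 SD, cut at about 21% in these data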;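 note: 0% = DMSO only wells and 100% = clavulanate BLA inhibitor control wells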
CHOP UPR activ: activators of apoptotic arm of unfolded protein response (CHOP). activation, % at 10 µM. 330,000 tested, 0.34% active. AID 449763. CHO-CHOP luciferase reporter, UPR activation, luminescence; percent of tunicamycin response over DMSO baseline;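 active = at 10 µM dose, activation of 40% or more, normalized to positive control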;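 note: 100% = tunicamycin at 10 µg/mL and 0% = DMSO alone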
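Evaluation: % reporter activation, DMSO baseline versus tunicamycin full activation; System: CHO-CHOP luciferase reporter cell line; Input: 500 cells/well; Incubation: 6 h compound treatment, 37 °C; Measured by: Steady-Glo luciferase luminescence; Dosing: one dose, 10 µM in 0.5% DMSO; Buffer or medium: F12 medium, 10% FBS; Benchmarks: positive tunicamycin 10 µg/mL, negative DMSO alone.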
UPR XBP1 act: activators of adaptive arm of unfolded protein response (XBP1); CHO-XBP1 luciferase reporter, IRE1-XBP1 UPR activation, luminescence; percent of tunicamycin response, DMSO as zero; activation, % at 20 µM; 330,000 tested, 0.33% active; AID 463104;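 active = versus positive control, 20 µM dose yields 30% or more activation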;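 note: 100% = tunicamycin at 10 µg/mL and 0% = DMSO only wells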
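Material: CHO-XBP1 cells stably carrying IRE1-XBP1-driven luciferase reporter | Medium: F12 with 10% serum | Compound dosing: 20 µM single concentration, DMSO 1% | Incubation: Overnight seeding at 37 °C, 6 h compound treatment at 37 °C | Detection: Steady-Glo luminescence read | Read-out basis: % activation of reporter signal versus tunicamycin and DMSO controls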
CHOP inhibitor: CHOP inhibition in unfolded protein response; 220,000 tested, 3.8% active; CHO-K1 CHOP-promoter luciferase, tunicamycin-induced, 15-18 h; inhibition, % at 10 µM;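 active = compounds that reduced the stress-induced luciferase reporter signal by more than about 70% of percent inhibition, limit read from the data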;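 note: 0% = tunicamycin plus vehicle and 100% = wells without tunicamycin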
TLR4 MyD88 comp: blocks binding of human TLR4 to MyD88; 200,000 tested, 0.18% active; inhibition, % at 8.4 µM; HeLa CL3-4 TLR4/MyD88 BLA complementation, FRET ratio; O00206+Q99836; in the data active = inhibition above about 25%;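 note: 0% = vehicle and 100% = reference inhibitor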
NOD2 RIPK2 PPI: inhibitors of human NOD2-RIPK2 interaction. O43353. CHO BLA complementation NOD2-RIPK2, CCF4 ratio. inhibition, % at 4.98 µM. 360,000 tested, 0.38% active. AID 624267; in the data active = inhibition above about 21%;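 note: 0% = vehicle only and 100% = reference blocker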
Target sequence (O43353 whole entry, looked up): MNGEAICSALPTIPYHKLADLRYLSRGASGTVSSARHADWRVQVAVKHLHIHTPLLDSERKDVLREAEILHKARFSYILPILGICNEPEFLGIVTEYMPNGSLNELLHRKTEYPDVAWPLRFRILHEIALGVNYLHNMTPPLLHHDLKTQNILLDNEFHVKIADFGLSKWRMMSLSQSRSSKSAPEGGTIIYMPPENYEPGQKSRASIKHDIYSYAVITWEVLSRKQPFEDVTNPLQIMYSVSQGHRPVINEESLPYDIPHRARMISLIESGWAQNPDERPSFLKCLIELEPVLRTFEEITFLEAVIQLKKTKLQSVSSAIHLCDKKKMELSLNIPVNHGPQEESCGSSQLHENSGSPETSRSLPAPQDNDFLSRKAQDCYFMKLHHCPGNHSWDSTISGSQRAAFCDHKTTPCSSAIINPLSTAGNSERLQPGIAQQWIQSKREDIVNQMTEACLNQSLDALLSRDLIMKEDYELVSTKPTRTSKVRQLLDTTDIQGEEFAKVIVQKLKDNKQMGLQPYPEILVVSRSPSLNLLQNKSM
Starred values were filed as active, the others as inactive; nt = no result shown.

SMILES	TLR9-MyD88 block	CHOP UPR activ	UPR XBP1 act	CHOP inhibitor	TLR4 MyD88 comp	NOD2 RIPK2 PPI
C[C@@H]1CN([C@@H](C)CO)C(=O)c2c(c3ccccc3n2C)-c2ccccc2CO[C@H]1CN(C)C(=O)[C@H](Cc1ccccc1)N(C)C	-1.8	nt	nt	nt	nt	-1.9
O=[N+]([O-])c1ccccc1N/N=C/c1c[nH]c2ccccc12	-5.5	3.4	6.2	-14.7	-16.1	-7.0
COc1ccc2ccccc2c1/C=N/NC(=O)c1cccc(Br)c1	-5.5	1.8	-3.0	33.4	-5.0	-6.4
CC1=CC(C)(C)N(C(=O)C(C)N2C(=O)c3ccccc3C2=O)c2c(C)cc(C)cc21 (stereo not given)	nt	nt	nt	104.6*	-6.2	nt
CCOC(=O)c1cc(-c2ccccc2)n(CC(=O)Nc2ccc(OC)cc2)c1C	1.2	-1.8	-2.9	74.8*	-0.5	-17.3
CSc1nc(N(C)C)nc(N2CC(=O)N(CCNS(=O)(=O)c3ccc(C)cc3)C2=N)n1	4.7	0.2	0.5	-14.4	2.4	-3.6
Fc1ccccc1COc1cccc(/C=N/n2cnnc2)c1	0.2	-1.8	-1.8	71.6*	3.3	-3.1
Brc1ccc(C2Nc3cccc4cccc(c34)N2)cc1	-0.5	nt	nt	nt	nt	12.3
CC1(C(=O)NC2CCCCCC2)CCN1C(=O)C1(c2ccccc2)CC1 (stereo not given)	nt	nt	nt	nt	nt	1.9
COc1ccc2cc3c(N)nn(C(=O)Cc4ccccc4OC)c3nc2c1	0.9	-0.7	2.0	81.0*	5.2	-2.4
COCCCN(C(=O)C1=COCCO1)c1c(N)n(Cc2ccccc2)c(=O)[nH]c1=O	-1.4	nt	nt	nt	nt	-1.2
C=CCO/N=C(/C)c1c(O)c(CC)c(-c2ccccc2)n(-c2ccccc2)c1=O	-8.3	-0.2	-1.9	71.9*	-5.5	-12.9
Cn1c(=O)c2ncn(CC(=O)Nc3cccc(-c4nc5ccccc5s4)c3)c2n(C)c1=O	-15.5	5.6	17.3	81.6*	-4.6	3.6
CCOc1cccc(C(=O)Nc2nnc(-c3ccco3)s2)c1	-3.6	-2.3	-6.2	73.6*	0.6	-3.5
CC(=O)C[C@@H]1OC[C@H](Cc2ccccc2)N1S(=O)(=O)c1ccc(C)cc1	nt	nt	nt	nt	nt	-6.7
O=C1C=C(N(CCO)Cc2ccccc2)c2ccccc2C1=O	-10.7	nt	nt	89.4*	-9.9	-5.2
Oc1ccc(/C=N/N=C(c2ccccc2)c2ccccc2)c(O)c1O	-0.7	nt	nt	70.2*	-9.7	-2.5
Cc1nn(Cc2ccc(Cl)c(Cl)c2)c(C)c1NC(=O)c1cc(-c2ccc3c(c2)OCO3)on1	-0.8	-0.2	12.5	66.9	-8.3	6.4
CC1(C)Cc2c(sc3c2c(=N)n(Cc2ccco2)c(=O)n3Cc2ccccc2)CO1	-2.4	-3.8	1.8	70.2*	1.6	1.0
Cc1ccc(-n2cc(CNCCc3cscn3)c(-c3ccc(F)cc3)n2)cc1	5.0	-0.1	-0.3	84.9*	14.4	4.3
CC(O)c1cc2c(s1)c1cnn(Cc3ccccc3F)c(=O)c1n2C (stereo not given)	4.8	0.0	9.8	nt	nt	-7.0
OC[C@@H]1[C@@H](c2ccccc2)C(c2ccccc2)=NN1c1ccccc1	-7.1	3.2	1.2	nt	nt	9.6
O=C(Nc1ccc(Cl)cc1)OCc1cn(-c2ccc(Cl)cc2)nn1	-0.3	0.4	2.3	73.3*	-5.3	-2.3
O=[N+]([O-])c1cc2no[n+]([O-])c2cc1N1CCCCC1	-10.3	nt	nt	nt	nt	7.7
C[C@H]1CN([C@@H](C)CO)C(=O)CCCn2nncc2CO[C@H]1CN(C)S(=O)(=O)c1ccc(Oc2ccccc2)cc1	-2.6	nt	nt	nt	nt	-19.1
SMILES	TLR9-MyD88 block	CHOP UPR activ	UPR XBP1 act	CHOP inhibitor	TLR4 MyD88 comp	NOD2 RIPK2 PPI
Cc1nc(SCC(=O)NCc2ccccc2)c2oc3ccccc3c2n1	-5.5	0.6	0.6	72.3*	-0.8	1.2
O=C(CSc1nnnn1-c1ccccc1)Nc1nc(-c2ccccc2)ns1	2.5	-0.5	1.8	86.3*	3.3	-7.9
Cc1ccc(S(=O)(=O)c2c(N)n(CCCN(C)C)c3nc4ccccc4nc23)cc1	-6.0	2.0	0.1	-0.1	nt	-4.8
Cc1cccc(Oc2cc([N+](=O)[O-])cc3c2C(=O)Nc2ccccc2O3)c1	-3.3	4.7	4.2	91.8*	2.4	-4.3
Cc1c(NC(=S)NC(=O)c2sc3ccccc3c2Cl)cccc1C(=O)O	-7.4	-2.7	-4.8	-3.6	-5.4	-3.5
CNc1nc2cc([N+](=O)[O-])c([N+](=O)[O-])cc2nc1NC	-3.2	nt	nt	75.4*	-0.1	-14.6
CCOC(=O)c1cc(CC)sc1NC(=O)CCC(=O)O	1.8	-0.7	-2.5	-10.5	6.4	1.7
COc1cccc(NC(=O)c2nnn(Cc3ccc(Br)cc3F)c2N)c1	1.3	3.4	-0.5	73.1*	8.7	-3.4
COc1ccc(Oc2nnc(-c3ccc(C)cc3)c3ccccc23)cc1	-2.4	-0.1	-0.3	83.3*	1.5	-6.6
Cc1ccc(CSC(Nc2ccc(F)cc2)=C(C#N)C#N)cc1	-12.9	3.7	-1.1	75.9*	-3.3	-8.3
C/C=C/c1cccc(-c2nc(C(=O)N3CCOCC3)cc3c2[C@@H](CCO)N(C(=O)NC(C)C)C3)c1	nt	nt	nt	nt	nt	-11.3
Cc1ccc2c(c1)C(c1ccc(F)cc1)N(C(=O)c1cc3ccccc3oc1=O)CC(=O)N2 (stereo not given)	19.4	-1.2	-2.0	-11.4	-10.5	-8.9
O=NN(C(=O)NC1CCC(C(=O)O)CC1)C1CCC(C(=O)O)CC1 (stereo not given)	nt	nt	nt	nt	nt	-5.4
CCCCNC1=CC(=O)C(=O)c2ccccc21	8.3	1.9	-1.8	24.9	8.3	13.4
Cc1ccc(C)c(Cn2nnc(C(=O)Nc3ccc4c(c3)OCCO4)c2N)c1	-6.4	5.3	0.3	nt	nt	-1.4
COc1ccc2c(c1)-c1c(sn(-c3ccc(OC)c(OC)c3)c1=S)C(C)(C)N2	-2.8	2.9	2.7	79.5*	-6.2	3.6
Cc1ccc(N=C2SCCCN2C(=O)c2ccco2)cc1Cl	1.2	1.1	-1.0	80.1*	19.8	-6.9
COC(=O)c1ccc(N2C(c3cc(OC)cc(OC)c3)=Cc3ccc(-c4cccnc4)cc3C2CC(=O)C2CC2)cc1 (stereo not given)	nt	nt	nt	nt	nt	-7.7
O=C(Nc1ccc2c(c1)CCC2)c1cc(S(=O)(=O)Nc2ccc(F)cc2)c(Cl)cc1Cl	-2.5	-0.1	-1.5	78.2*	-3.9	-9.2
c1ccc(-c2nnc3sc(CN4CCC5(CC4)OCCO5)cn23)cc1	-3.4	1.2	0.3	77.0*	2.2	-5.8
Cc1ccnc(NS(=O)(=O)c2ccc(NC(=O)c3cccc(Cl)c3)cc2)n1	4.9	nt	nt	nt	nt	4.6
